Data on twelve molecules can be found in ChEMBL document CHEMBL4312005, “Optimization of pyrrolizine-based Schiff bases with 4-thiazolidinone motif: Design, synthesis and investigation of cytotoxicity and anti-inflammatory potency” (Eur J Med Chem, 2020).

The structures appear in SMILES notation. Some results are limits rather than exact numbers.

The subject of data set [1] is A2780. Nature of the data set: Antiproliferative activity against human A2780 cells assessed as reduction in cell growth incubated for 72 hrs by MTT assay. The conditions noted are these: A2780, 72 h. The data set is classed as functional, cell-based. In outline: (§1)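 MTT assay on MCF-7, A2780, HT29 and normal MRC5 fibroblast lines (ATCC) grown in DMEM with 10% FBS. Cells exposed to compounds for 72 h, then reduced MTT read at 570 nm.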
(Tetrazolium assays rely on reduction of a dye to a coloured formazan, in cell work by metabolically active cells.)

Data set [2] concerns the target Prostaglandin G/H synthase 1 (Homo sapiens, UniProt P23219). Kind of data set: Inhibition of human COX1 using arachidonic acid as substrate incubated for 2 mins by ELISA method. In general terms: An ELISA detects its analyte on a solid surface through an enzyme-linked reagent.
Data set [3] deals with MRC5. Kind of data set: Cytotoxicity against human MRC5 cells assessed as reduction in cell growth incubated for 72 hrs by MTT assay. In kind it is cell-based. The conditions noted are these: MRC5, 72 h. In outline: as §1
The test system of data set [4] is HT-29. Kind of data set: Antiproliferative activity against human HT-29 cells assessed as reduction in cell growth incubated for 72 hrs by MTT assay. The data set is classed as functional, cell-based. The conditions noted are these: HT-29, 72 h. In a few lines:
as §1

Data set [5] deals with MCF7. Kind of data set: Antiproliferative activity against human MCF7 cells assessed as reduction in cell growth incubated for 72 hrs by MTT assay. The data set is classed as functional, cell-based. The conditions noted are these: MCF7, 72 h. In a few lines: as §1
Data set [6] in a line: Selectivity index, ratio of IC50 for cytotoxicity against human MRC5 cells to IC50 for antiproliferative activity against human MCF7 cells. The conditions noted are these: MRC5 cells versus MCF7 cells.
For data set [7], the system named is MCF7. Nature of the data set: Antiproliferative activity against human MCF7 cells assessed as cell viability at 5 uM incubated for 48 hrs by MTT assay (reference value: 100 %). In kind it is functional. Particulars: MCF7, 48 h, read-out: Activity. In a few lines: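 Preliminary single-dose screen by MTT assay. MCF-7 cells grown in DMEM/10% FBS were exposed to 5 μM compound for 48 h, and growth% was determined. Values are mean ± S.D., n = 6.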

Data set [8] can be described thus: Selectivity index, ratio of IC50 for cytotoxicity against human MRC5 cells to IC50 for antiproliferative activity against human A2780 cells. The conditions noted are these: MRC5 cells versus A2780 cells.
Data set [9] can be described thus: Selectivity index, ratio of IC50 for cytotoxicity against human MRC5 cells to IC50 for antiproliferative activity against human HT-29 cells. Particulars: MRC5 cells versus HT-29 cells.
Data set [10] deals with Rattus norvegicus. Nature of the data set: Antiinflammatory activity against albino rats assessed as inhibition of carrageenan-induced paw edema at 0.5 mmol, po measured after 4 hrs relative to control. In kind it is functional. In outline:
(§2)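 Carrageenan rat paw edema (Winter method) in male and female adult albino rats (100-140 g). […] Swelling inhibition expressed as % of control at 2-4 h after carrageenan injection.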

In data set [11] the test system is Rattus norvegicus. Nature of the data set: Antiinflammatory activity against albino rats assessed as inhibition of carrageenan-induced paw edema at 0.5 mmol, po measured after 2 hrs relative to control. The data set is classed as functional. In a few lines: as §2
For orientation: Carrageenan injected into the paw causes an acute inflammation.

Chain of Prostaglandin G/H synthase 1 (P23219 whole entry): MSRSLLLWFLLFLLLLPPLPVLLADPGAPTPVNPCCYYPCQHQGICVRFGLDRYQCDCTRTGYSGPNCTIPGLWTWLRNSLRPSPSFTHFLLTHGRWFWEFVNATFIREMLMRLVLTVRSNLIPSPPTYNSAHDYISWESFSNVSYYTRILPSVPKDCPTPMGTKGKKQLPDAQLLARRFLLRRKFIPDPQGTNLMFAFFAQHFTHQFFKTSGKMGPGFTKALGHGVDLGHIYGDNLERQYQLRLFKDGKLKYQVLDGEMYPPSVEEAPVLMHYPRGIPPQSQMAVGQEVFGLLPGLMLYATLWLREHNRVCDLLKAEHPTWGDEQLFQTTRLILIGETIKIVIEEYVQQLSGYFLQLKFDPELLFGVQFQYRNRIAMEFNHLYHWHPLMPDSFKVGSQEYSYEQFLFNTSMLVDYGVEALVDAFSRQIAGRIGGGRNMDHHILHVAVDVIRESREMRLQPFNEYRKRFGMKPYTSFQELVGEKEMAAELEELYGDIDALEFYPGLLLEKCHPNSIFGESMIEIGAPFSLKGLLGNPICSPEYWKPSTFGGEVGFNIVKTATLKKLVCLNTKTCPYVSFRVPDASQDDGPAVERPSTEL

In general, IC50 refers to the concentration needed to halve the response being measured. In the case of `CC/C=N/c1c(C#N)c2n(c1C(=O)Nc1ccc(C)cc1)CCC2`, the concentration for half-maximal inhibition (IC50) came to 3.88 µM in [1]; 27.7 µM in data set [2]; 0.56 µM in [3]; 0.61 µM in data set [4]; 0.84 µM in data set [5].

As to `CC/C=N/c1c(C#N)c2n(c1C(=O)Nc1ccc(Br)cc1)CCC2`, the 50% inhibitory concentration (IC50) in data set [1] is 0.27 µM; in data set [2] it was 14.2 µM; in data set [3], 21.2 µM; in data set [4], 0.89 µM; in data set [5], 0.14 µM. Moreover, the selectivity ratio in [6], in [8] and in [9] was 24 to 152 in each case. The viability at 5 µM in data set [7] is 49%.

Turning to `CCC1SCC(=O)N1c1c(C#N)c2n(c1C(=O)Nc1ccc(C)cc1)CCC2` (stereo unspecified), the 50% inhibitory concentration (IC50) in [1] was 0.11 µM; in data set [2], greater than 100 µM; in data set [3] it was 1.7 µM; in data set [4], 0.12 µM; in data set [5], 0.47 µM. Besides, the selectivity ratio in data set [6] and in data set [8] was 3 to 15 in each case.

`CC/C=N/c1c(C#N)c2n(c1C(=O)Nc1ccc(Cl)cc1)CCC2`: the IC50 in data set [1] was 0.58 µM; in data set [2], 15.6 µM; in data set [3], 0.17 µM; in [4], 1.02 µM; in [5], 0.74 µM. Also, the “inhibition (INH)” value in [10] was determined as 24.06%; in data set [11] it was 19.17%.

For `CC/C=N/c1c(C#N)c2n(c1C(=O)Nc1ccccc1)CCCC2`, the IC50 was determined as 15.6 µM in [1]; 27.2 µM in [2]; 1.53 µM in [3]; 0.14 µM in data set [4]; 1.43 µM in [5].

In the case of `CCC1SCC(=O)N1c1c(C#N)c2n(c1C(=O)Nc1ccccc1)CCCC2` (stereo unspecified), the IC50 in [1] is 4.24 µM; in data set [2] it was 65.4 µM; in data set [3], 11.1 µM; in [4], 2.06 µM; in data set [5], 0.84 µM. In addition, the selectivity ratio in data set [6] was in the range of 3 to 15.

Consider `CS(=O)(=O)CCNCc1ccc(-c2ccc3ncnc(Nc4ccc(OCc5cccc(F)c5)c(Cl)c4)c3c2)o1` [LAPATINIB], for which the concentration for half-maximal inhibition (IC50) stood at 13.7 µM in data set [3] and 12.7 µM in data set [4].

Regarding `CCC1SCC(=O)N1c1c(C#N)c2n(c1C(=O)Nc1ccc(Cl)cc1)CCC2` (stereo unspecified), the half-inhibitory concentration (IC50) in data set [1] is 0.31 µM; in data set [2] it was greater than 100 µM; in data set [3], 0.91 µM; in data set [4], 0.2 µM; in data set [5] it was 0.21 µM. In addition, the results for the “inhibition (INH)” value in data set [10] and in [11] were 32.48% and 21.76%, respectively. The selectivity ratio in data set [6] and in [8] was 3 to 15 in each case.

With `N#Cc1c(/N=C/c2ccc(Cl)cc2)c(C(=O)Nc2ccc(Br)cc2)n2c1CCC2`, the IC50 in data set [1] was 8.3 µM; in data set [2], greater than 100 µM; in [3], 13.8 µM; in [4], 7.79 µM; in data set [5] it was 6.03 µM. For the same molecule, the selectivity ratio in data set [6], in data set [8] and in data set [9] was 2 to 52 throughout. The viability at 5 µM in data set [7] is 73%.

As to `N#Cc1c(/N=C/c2cccnc2)c(C(=O)Nc2ccc(Br)cc2)n2c1CCC2`, the IC50 is 23 µM in data set [1]; greater than 100 µM in [2]; 25.6 µM in data set [3]; 2.63 µM in [4]; 11.3 µM in [5]. Moreover, the selectivity ratio in data set [6], in data set [8] and in [9] was 1 to 10 throughout. Further, the viability at 5 µM in data set [7] turned out to be 81%.

Turning to `N#Cc1c(/N=C/c2ccccc2)c(C(=O)Nc2ccc(Br)cc2)n2c1CCC2`, the 50% inhibitory concentration (IC50) in data set [1] is 4.16 µM; in data set [2] it was greater than 100 µM; in [3] it was 9 µM; in [4], 2.97 µM; in data set [5], 0.5 µM. Further, the selectivity ratio in data set [6], in [8] and in data set [9] was 2 to 52 in each case. Moreover, the viability at 5 µM in data set [7] turned out to be 73%.

On to `N#Cc1c(/N=C/c2cccs2)c(C(=O)Nc2ccc(Br)cc2)n2c1CCC2`, for which the IC50 in data set [1] is 19.3 µM; in data set [2], greater than 100 µM; in data set [3], 23.1 µM; in [4], 3.65 µM; in data set [5], 9.41 µM. Further, the selectivity ratio in data set [6], in data set [8] and in [9] was 1 to 10 in each case. Further, the viability at 5 µM in data set [7] worked out at 77%.
